Measurements reported in ChEMBL document CHEMBL1221265, “Synthesis and in vitro antibacterial activity of novel fluoroquinolone derivatives containing substituted piperidines” (Bioorg Med Chem Lett, 2010).
Values after ≈ are worked out from the molar mass of the structure shown.

What was measured:
Enterococcus faecalis = assay: Antibacterial activity against Enterococcus faecalis ATCC 29212 after 18 to 24 hrs by agar dilution method; format: functional
How it was run: (§1)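 Agar dilution done to NCCLS recommendations. Plates incubated 18–24 h at 35 °C. MIC taken as the lowest concentration of compound that gave no visible bacterial growth.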

Streptococcus pneumoniae = assay: Antibacterial activity against Streptococcus pneumoniae ATCC 49619 after 18 to 24 hrs by agar dilution method; format: functional; how it was run: as §1
[1] = tested on: Staphylococcus epidermidis; assay: Antibacterial activity against Staphylococcus epidermidis ATCC 12228 after 18 to 24 hrs by agar dilution method; format: functional; how it was run: as §1
[2] = Cytotoxicity against african green monkey Vero cells after 48 hrs by CPE assay; format: cell-based; conditions: chlorocebus sabaeus
Enterobacter cloacae = assay: Antibacterial activity against Enterobacter cloacae 45301 after 18 to 24 hrs by agar dilution method; format: functional; how it was run: as §1
Escherichia coli = assay: Antibacterial activity against Escherichia coli 26 after 18 to 24 hrs by agar dilution method; format: functional; how it was run: as §1
Staphylococcus aureus [3] = assay: Antibacterial activity against Staphylococcus aureus ATCC 29213 after 18 to 24 hrs by agar dilution method; format: functional; how it was run: as §1
Shigella sonnei = assay: Antibacterial activity against Shigella sonnei 51592 after 18 to 24 hrs by agar dilution method; format: functional; how it was run: as §1
Staphylococcus aureus [4] = assay: Antibacterial activity against methicillin-resistant Staphylococcus aureus 08-52 after 18 to 24 hrs by agar dilution method; format: functional
How it was run: (§2)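 Agar dilution MIC per NCCLS recommendations. MIC is the lowest concentration giving no visible bacterial growth after incubation at 35 °C for 18–24 h.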

Klebsiella pneumoniae = assay: Antibacterial activity against Klebsiella pneumoniae 7 after 18 to 24 hrs by agar dilution method; format: functional; how it was run: as §1
Pseudomonas aeruginosa = assay: Antibacterial activity against Pseudomonas aeruginosa 17 after 18 to 24 hrs by agar dilution method; format: functional; how it was run: as §1
Streptococcus pyogenes = assay: Antibacterial activity against Streptococcus pyogenes 06-1 after 18 to 24 hrs by agar dilution method; format: functional; how it was run: as §1
[5] = tested on: Staphylococcus epidermidis; assay: Antibacterial activity against methicillin-resistant Staphylococcus epidermidis 08-18 after 18 to 24 hrs by agar dilution method; format: functional; how it was run: as §2

SMILES	MIC (Enterococcus faecalis) [µg/mL]	MIC (Streptococcus pneumoniae) [µg/mL]	MIC [1] [µg/mL]	CC50 at 48 h [2] [µg/mL]	MIC (Enterobacter cloacae) [µg/mL]	MIC (Escherichia coli) [µg/mL]	MIC (Staphylococcus aureus [3]) [µg/mL]	MIC (Shigella sonnei) [µg/mL]	MIC (Staphylococcus aureus [4]) [µg/mL]	MIC (Klebsiella pneumoniae) [µg/mL]	MIC (Pseudomonas aeruginosa) [µg/mL]	MIC (Streptococcus pyogenes) [µg/mL]	MIC [5] [µg/mL]
CO/N=C1/CCN(c2nc3c(cc2F)c(=O)c(C(=O)O)cn3C2CC2)CC1(C)CN (configuration not stated)	32 (≈ 76.7 µM)	32 (≈ 76.7 µM)	1 (≈ 2.4 µM)	177 (≈ 423 µM)	4 (≈ 9.58 µM)	0.5 (≈ 1.2 µM)	0.5 (≈ 1.2 µM)	1 (≈ 2.4 µM)	8 (≈ 19.2 µM)	0.5 (≈ 1.2 µM)	8 (≈ 19.2 µM)	8 (≈ 19.2 µM)	0.25 (≈ 0.599 µM)
CCO/N=C1/CCN(c2nc3c(cc2F)c(=O)c(C(=O)O)cn3C2CC2)CC1(C)CN (configuration not stated)	4 (≈ 9.27 µM)	4 (≈ 9.27 µM)	0.5 (≈ 1.16 µM)	44.2 (≈ 102 µM)	8 (≈ 18.5 µM)	1 (≈ 2.32 µM)	0.25 (≈ 0.579 µM)	1 (≈ 2.32 µM)	8 (≈ 18.5 µM)	1 (≈ 2.32 µM)	16 (≈ 37.1 µM)	16 (≈ 37.1 µM)	0.25 (≈ 0.579 µM)
CO/N=C1/CCN(c2nc3c(cc2F)c(=O)c(C(=O)O)cn3-c2ccc(F)cc2F)CC1(C)CN (configuration not stated)	> 128	64 (≈ 131 µM)	2 (≈ 4.09 µM)	88.4 (≈ 181 µM)	32 (≈ 65.4 µM)	8 (≈ 16.3 µM)	1 (≈ 2.04 µM)	8 (≈ 16.3 µM)	128 (≈ 262 µM)	128 (≈ 262 µM)	32 (≈ 65.4 µM)	64 (≈ 131 µM)	2 (≈ 4.09 µM)
CCO/N=C1/CCN(c2nc3c(cc2F)c(=O)c(C(=O)O)cn3-c2ccc(F)cc2F)CC1(C)CN (configuration not stated)	> 128	128 (≈ 254 µM)	4 (≈ 7.94 µM)	78.8 (≈ 156 µM)	32 (≈ 63.6 µM)	8 (≈ 15.9 µM)	2 (≈ 3.97 µM)	16 (≈ 31.8 µM)	128 (≈ 254 µM)	64 (≈ 127 µM)	128 (≈ 254 µM)	64 (≈ 127 µM)	2 (≈ 3.97 µM)
CO/N=C1/CCN(c2c(F)cc3c(=O)c(C(=O)O)cn(C4CC4)c3c2F)CC1(C)CN (configuration not stated)	64 (≈ 147 µM)	32 (≈ 73.7 µM)	0.25 (≈ 0.575 µM)	88.4 (≈ 203 µM)	4 (≈ 9.21 µM)	0.5 (≈ 1.15 µM)	0.25 (≈ 0.575 µM)	1 (≈ 2.3 µM)	16 (≈ 36.8 µM)	64 (≈ 147 µM)	16 (≈ 36.8 µM)	32 (≈ 73.7 µM)	0.25 (≈ 0.575 µM)
CCO/N=C1/CCN(c2c(F)cc3c(=O)c(C(=O)O)cn(C4CC4)c3c2F)CC1(C)CN (configuration not stated)	2 (≈ 4.46 µM)	8 (≈ 17.8 µM)	0.25 (≈ 0.557 µM)	62.5 (≈ 139 µM)	16 (≈ 35.7 µM)	2 (≈ 4.46 µM)	0.125 (≈ 0.279 µM)	2 (≈ 4.46 µM)	8 (≈ 17.8 µM)	2 (≈ 4.46 µM)	16 (≈ 35.7 µM)	16 (≈ 35.7 µM)	0.25 (≈ 0.557 µM)
CCn1cc(C(=O)O)c(=O)c2cc(F)c(N3CC/C(=N/OC)C(C)(CN)C3)c(F)c21 (configuration not stated)	128 (≈ 303 µM)	128 (≈ 303 µM)	2 (≈ 4.73 µM)	315 (≈ 746 µM)	32 (≈ 75.8 µM)	8 (≈ 18.9 µM)	1 (≈ 2.37 µM)	8 (≈ 18.9 µM)	32 (≈ 75.8 µM)	64 (≈ 152 µM)	64 (≈ 152 µM)	64 (≈ 152 µM)	2 (≈ 4.73 µM)
CCO/N=C1/CCN(c2c(F)cc3c(=O)c(C(=O)O)cn(CC)c3c2F)CC1(C)CN (configuration not stated)	128 (≈ 293 µM)	64 (≈ 147 µM)	4 (≈ 9.16 µM)	78.8 (≈ 180 µM)	128 (≈ 293 µM)	16 (≈ 36.7 µM)	2 (≈ 4.58 µM)	32 (≈ 73.3 µM)	16 (≈ 36.7 µM)	16 (≈ 36.7 µM)	128 (≈ 293 µM)	64 (≈ 147 µM)	2 (≈ 4.58 µM)
CO/N=C1/CCN(c2c(F)cc3c(=O)c(C(=O)O)cn(CCF)c3c2F)CC1(C)CN (configuration not stated)	> 128	128 (≈ 291 µM)	4 (≈ 9.08 µM)	315 (≈ 715 µM)	64 (≈ 145 µM)	8 (≈ 18.2 µM)	2 (≈ 4.54 µM)	16 (≈ 36.3 µM)	64 (≈ 145 µM)	–	64 (≈ 145 µM)	128 (≈ 291 µM)	2 (≈ 4.54 µM)
CCO/N=C1/CCN(c2c(F)cc3c(=O)c(C(=O)O)cn(CCF)c3c2F)CC1(C)CN (configuration not stated)	128 (≈ 282 µM)	128 (≈ 282 µM)	4 (≈ 8.8 µM)	157 (≈ 347 µM)	64 (≈ 141 µM)	16 (≈ 35.2 µM)	2 (≈ 4.4 µM)	64 (≈ 141 µM)	64 (≈ 141 µM)	64 (≈ 141 µM)	128 (≈ 282 µM)	128 (≈ 282 µM)	4 (≈ 8.8 µM)
CO/N=C1/CCN(c2c(F)cc3c(=O)c(C(=O)O)cn4c3c2OC[C@@H]4C)CC1(C)CN (some centres not stated)	128 (≈ 296 µM)	128 (≈ 296 µM)	2 (≈ 4.62 µM)	177 (≈ 409 µM)	16 (≈ 37 µM)	4 (≈ 9.25 µM)	1 (≈ 2.31 µM)	8 (≈ 18.5 µM)	64 (≈ 148 µM)	128 (≈ 296 µM)	32 (≈ 74 µM)	64 (≈ 148 µM)	1 (≈ 2.31 µM)
C[C@H]1COc2c(N3CCN(C)CC3)c(F)cc3c(=O)c(C(=O)O)cn1c23.C[C@H]1COc2c(N3CCN(C)CC3)c(F)cc3c(=O)c(C(=O)O)cn1c23.O [LEVOFLOXACIN]	0.5	–	0.25	> 1000	0.125	–	0.125	1	16	–	0.25	16	0.125
